# High-throughput results (PubChem)
# tolC growth inh – blocks growth of E. coli BW25113 tolC mutant; OD615; growth inhibition, % at 10 µM (by protocol); hit rate 2.2% among 65,000; AID 573;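 active means growth inhibition at or above a cutoff equal to the mean over every tested compound plus 3 SD, cut at about 60% in these data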;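 further: growth measured after 20 h incubation at 37 °C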
#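 Test system: tolC-deleted E. coli BW25113; medium: LB with kanamycin 50 µg/mL; compound: single-point testing at 10 µM; incubation: 20 h compound exposure of bacteria at 37 °C; signal: OD at 615 nm; evaluation: growth inhibition in percent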
# Ecoli WT expand – E. coli BW25113 growth inhibition, expanded screen | hit rate 0.15% among 98,000 | OD600 absorbance | growth inhibition, % at 100 µM;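 active means growth inhibition above about 50% at one test dose, limit read from the data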;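 further: growth measured after 20 h incubation at 37 °C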
# PostGolgi yeast – growth inhibition of a yeast mutant, post-Golgi transport screen; post-Golgi transport phenotypic cell assay; inhibition, % at 10 µM; hit rate 0.9% among 98,000; AID 739;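 further: yeast cells grown in 1536-well plates; yeast grown about 18 h at 30C before absorbance read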
# Her2 expr inh – lowers expression of human Her2 kinase; hit rate 0.69% among 65,000; SKBR-3 HER2 protein level, AlphaScreen, 18-24 h; stronger effect = lower value; HER2 level % of control, % at 10 µM; P04626;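 active means HER2 level under 5% of the carrier-only control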
# Target sequence (P04626 whole entry, looked up): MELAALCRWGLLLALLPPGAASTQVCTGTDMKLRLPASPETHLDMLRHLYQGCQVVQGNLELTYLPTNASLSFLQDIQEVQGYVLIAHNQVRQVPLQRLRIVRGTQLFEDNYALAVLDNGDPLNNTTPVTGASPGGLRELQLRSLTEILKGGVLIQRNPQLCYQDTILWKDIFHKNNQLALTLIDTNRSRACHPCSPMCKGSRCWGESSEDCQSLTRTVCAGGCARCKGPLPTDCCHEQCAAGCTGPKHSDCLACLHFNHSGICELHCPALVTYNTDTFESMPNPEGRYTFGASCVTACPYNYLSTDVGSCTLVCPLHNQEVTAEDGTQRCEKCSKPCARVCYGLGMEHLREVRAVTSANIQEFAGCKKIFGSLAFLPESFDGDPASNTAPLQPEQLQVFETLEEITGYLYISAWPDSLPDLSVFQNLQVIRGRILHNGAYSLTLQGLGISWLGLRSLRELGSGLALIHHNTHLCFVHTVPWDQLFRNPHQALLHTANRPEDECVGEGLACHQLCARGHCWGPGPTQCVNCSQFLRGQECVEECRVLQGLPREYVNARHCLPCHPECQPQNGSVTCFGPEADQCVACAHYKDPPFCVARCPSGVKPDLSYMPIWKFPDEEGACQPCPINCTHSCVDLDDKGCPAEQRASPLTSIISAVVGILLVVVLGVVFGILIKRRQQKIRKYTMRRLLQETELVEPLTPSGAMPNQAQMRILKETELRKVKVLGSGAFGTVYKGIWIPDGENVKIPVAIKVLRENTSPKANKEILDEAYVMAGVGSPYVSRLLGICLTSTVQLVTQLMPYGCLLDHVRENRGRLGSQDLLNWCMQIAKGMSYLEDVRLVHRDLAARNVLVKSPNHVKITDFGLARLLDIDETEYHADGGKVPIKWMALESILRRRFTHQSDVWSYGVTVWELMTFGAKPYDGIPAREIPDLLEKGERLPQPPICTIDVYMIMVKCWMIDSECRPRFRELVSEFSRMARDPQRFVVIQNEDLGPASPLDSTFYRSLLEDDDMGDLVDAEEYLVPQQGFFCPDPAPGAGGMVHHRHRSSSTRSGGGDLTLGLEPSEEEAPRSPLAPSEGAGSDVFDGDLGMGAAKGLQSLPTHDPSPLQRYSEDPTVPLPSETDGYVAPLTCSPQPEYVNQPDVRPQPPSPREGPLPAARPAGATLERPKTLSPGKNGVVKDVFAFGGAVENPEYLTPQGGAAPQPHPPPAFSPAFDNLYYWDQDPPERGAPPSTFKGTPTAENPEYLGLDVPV
# PostGolgi ctrl – growth of the yeast control strain, post-Golgi counter-screen; hit rate 5% among 98,000; efflux-deficient yeast background strain, growth absorbance A615, 16 h; AID 738; inhibition, % at 10 µM
# Hits are given with their value; . = inactive; / = not tested or not shown. Hits are enriched below; roughly 6.6% of the tested compounds scored in any of these assays. Unless noted, no stated cut-off is given here; in the data, active means inhibition above about 30%; inactive means the rest.
SMILES,tolC growth inh,Ecoli WT expand,PostGolgi yeast,Her2 expr inh,PostGolgi ctrl
COc1ccc(OC)c(S(=O)(=O)n2cnc3cc(C)c(C)cc32)c1,94.3,.,.,.,30.1
C=C(C)C1Cc2c(C)nn(-c3cccc4ccccc34)c2C1 (configuration not stated),/,.,.,/,40
Cc1ccc(C)c(CSc2nnc(-c3cccs3)n2Cc2ccco2)c1,/,.,.,/,35
CCCC(=O)Nc1cc(-c2nn(C)c(=O)c3ccccc23)ccc1N1CCCCC1,.,/,/,.,/
CCOc1cc(/C=C(/C#N)c2ccc(F)cc2)ccc1OCc1ccc(C(=O)O)o1,81.8,.,.,.,.
Cc1sc(CO)c(Sc2ccccc2)c1C(=O)O,.,.,.,.,34
COc1ccc2cc(C#N)c(N3CCN(Cc4nnnn4CCC(C)C)CC3)nc2c1,.,.,.,.,33.5
COc1ccccc1NC(=O)N(Cc1ccco1)Cc1cc2c(C)ccc(C)c2[nH]c1=O,.,/,/,.,/
Cc1cc(N2CCN(C)CC2)nc2ccc(NC(=O)c3ccc(Br)o3)cc12,.,.,.,.,32
CCc1ccc(C2=NN(c3ccc(S(N)(=O)=O)cc3)C(c3ccc(F)cc3)C2)cc1 (configuration not stated),/,.,.,/,90.5
O=c1cc(C(F)(F)F)nc(-c2ccccc2)[nH]1,.,.,.,.,.
CCOC(=O)C(C)Oc1ccc2c(CC)cc(=O)oc2c1C (configuration not stated),/,.,.,/,.
Cc1ccc(C)c(NC(=O)c2nnn(Cc3ccccc3)c2N)c1,.,.,.,.,.
COc1ccc(-c2cn3c(C)c(C(=O)NCc4ccc5c(c4)OCO5)sc3n2)cc1,.,/,/,.,/
Cc1cc(C)c2[nH]c(=O)c(C(c3nnnn3CC3CCCO3)N3CCCC(C)C3)cc2c1 (configuration not stated),62,.,.,.,.
O=C(C(Cc1ccccc1)n1cccc1)N1CCN(c2ncccn2)CC1 (configuration not stated),.,.,.,.,.
O=C(COc1ccccc1)Nc1cccc(-c2nc3cc4ccccc4cc3[nH]2)c1,/,.,45,/,.
Fc1ccc(Cn2c(-c3cscn3)nc3ccccc32)c(Cl)c1,/,.,.,/,34
Cc1ccc(Cl)cc1N1CCN(C(=O)C2CCN(S(=O)(=O)c3c(C)nn(C)c3C)CC2)CC1,.,.,.,.,40.8
CCC(C)(C)n1nnnc1C(c1cc2ccc(OC)cc2[nH]c1=O)N1CCc2ccccc2C1 (configuration not stated),78,.,.,.,.
Cc1ccc(C)c(S(=O)(=O)N2CCN(CC(=O)N3CCc4ccccc4C3)CC2)c1,/,.,.,/,.
CCOC(=O)C1=C(c2ccccc2)N2CCN=C2S1,.,/,/,.,/
O=C1c2ccccc2C(=O)N1CSc1nnc2c3ccccc3n(CCc3ccccc3)c2n1,/,.,.,/,.
CCC(C)Sc1nc2c(c(=O)[nH]c(=O)n2C)n1Cc1ccc(Cl)cc1 (configuration not stated),.,.,.,.,46.3
Cc1ccc2nc(-c3ccncc3)cc(-c3ccccc3)c2c1,/,.,.,/,41.7
SMILES,tolC growth inh,Ecoli WT expand,PostGolgi yeast,Her2 expr inh,PostGolgi ctrl
Cc1ccc(S(=O)(=O)Nc2ccc3nc(C)sc3c2)cc1,/,.,.,/,.
Cn1c(NC(=O)CCc2ccccc2)cc(=O)n(C)c1=O,.,.,.,.,36
CC(CNC(=O)c1cc(Cl)ccc1[N+](=O)[O-])NC(=O)c1cc(Cl)ccc1[N+](=O)[O-] (configuration not stated),/,.,.,/,.
CCC(CC)C(=O)Nc1c2c(nn1-c1ccc(OC)cc1)CS(=O)C2 (configuration not stated),.,.,.,.,.
O=C1CCC(C(=O)NC2(C(=O)NC3CCCCC3)CCCCC2)N1 (configuration not stated),.,.,.,.,.
Cc1ccc(C(=O)Nc2ccccc2C(N)=O)o1,.,.,.,.,.
C=CCSC1=C(C#N)C(c2ccc(OCC)cc2)CC(=O)N1 (configuration not stated),.,.,.,.,.
CCc1ccc(NC(=O)CN(c2ccc3c(c2)OCO3)S(=O)(=O)c2c(C)noc2C)cc1,.,.,.,.,.
c1ccc(Nc2ncnc3sc4c(c23)CCC4)cc1,/,.,.,/,.
Clc1ccc(Cn2c(-c3cccnc3Cl)nc3ccccc32)c(Cl)c1,/,.,.,/,38
O=C(Nc1nnc(-c2ccccc2)o1)c1ccc(Cl)cc1,99,.,110,.,74
CCOC(=O)c1cccc(C(=O)OCC)n1,.,.,.,.,.
Cc1c(Cl)c([N+](=O)[O-])nn1CC(=O)NC12CC3CC(CC(C3)C1)C2,/,.,.,/,.
COc1ccc(C2C3=C(Nc4ncnn42)c2ccccc2CCC3)cc1 (configuration not stated),.,.,.,.,.
COc1ccc(/C=N/NC(=O)c2nc(-c3ccccc3)cc(-c3ccccc3)n2)cc1OC,/,.,.,/,32.4
Cc1ccc2nc3c(cc(C#N)c(=O)n3-c3nccs3)c(=O)n2c1,.,.,.,.,30.6
COC(=O)c1[nH]c2ccc(C)cc2c1NS(=O)(=O)c1ccc(F)c(C)c1,96,.,.,.,.
COc1ccc(-n2c(Cc3cccn3C)nnc2SCC(=O)Nc2ccc3c(c2)OCO3)cc1,.,.,.,.,.
Cc1cc(N2CCN(C(=O)c3ccco3)CC2)nc(-c2ccccc2)n1,.,/,/,.,/
CC1=CC(C)(C)N(C(=O)c2ccccc2)c2ccc(C)cc21,/,.,.,/,.
O=c1[nH]c2c(s1)C(c1ccccc1)C1C3CCC(C3)C1S2 (configuration not stated),.,.,.,.,.
Cc1ccc(Cn2c(SCC(C)C)nc3c2c(=O)[nH]c(=O)n3C)cc1,/,.,.,.,.
Cc1noc(C)c1COC(=O)c1ccccc1Sc1ccccc1C#N,.,.,.,.,30
O=c1cc(C(Cl)(Cl)Cl)oc2c1ccc1ccccc12,/,.,.,/,53
Cc1ccc(-c2csc3ncnc(Sc4nnc(CN5CCCCCC5=O)o4)c23)cc1,61,.,.,-25,.
SMILES,tolC growth inh,Ecoli WT expand,PostGolgi yeast,Her2 expr inh,PostGolgi ctrl
CCOC(=O)c1sc(NC(=O)c2ccccc2OC)nc1C,/,.,.,/,42
O=[N+]([O-])c1ccc2nc(/C=C/c3ccc(Cl)cc3)[nH]c2c1,/,.,47.4,/,74.5
CC(C)(C)c1cc(NC(=O)COc2ccc(Br)cc2)n(-c2ccccc2)n1,/,.,.,/,36.5
Cc1ccc(-c2csc3ncnc(N4CCN(C(=O)c5ccccc5)CC4)c23)cc1,/,.,.,/,32
COc1ccc(-c2nnc(NC(=O)c3ccccc3C)o2)cc1,100.0,/,/,.,/
Cc1cccc(-c2cc3nc4c(c(N5CCCC(O)C5)n3n2)CCC4)c1 (configuration not stated),.,.,.,.,79
O=S(=O)(Nc1nc2ccc(S(=O)(=O)N3CCCCC3)cc2s1)c1ccccc1,/,.,.,/,.
CC1(C)CC(=O)C2=C(C1)Oc1ncn(Cc3ccco3)c(=N)c1C2c1ccccc1 (configuration not stated),.,.,.,.,34
COc1ccc(NC(=O)CN(Cc2ccccc2)S(C)(=O)=O)cc1,/,.,.,/,.
CCOc1ccc2nc3c(cc2c1)CN(CCCO)C(=NCCOC)S3,.,.,.,.,.
